Legend:
Type in all cases: ADME, organism-based
Homo sapiens [1] = assay: Maximal change in insulin concentration in healthy white human plasma at 2 mg, po up to 6 hrs; conditions: in vivo
How it was run: (§1)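 Plasma insulin was sampled up to 6 h after a single oral 2 mg dose, with subjects fasting. It was measured by solid-phase enzyme-labelled chemiluminescent immunometric assay, calibration range 2–300 mU/l. Maximal change is the largest change from the baseline concentration within 6 h.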

Homo sapiens [2] = assay: Mean change in insulin concentration in healthy white human plasma with SLCO1B1 521CC/CYP2C8*1/*3 combined genotype at 2 mg, po; conditions: in vivo
How it was run: (§2)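 Healthy Caucasians got a single 2 mg oral dose and were genotyped for CYP2C8*3 and SLCO1B1 521T>C. Plasma insulin was sampled from pre-dose to 6 h and measured by solid-phase enzyme-labelled chemiluminescent immunometric assay (calibration 2–300 mU/l). Mean change is the average of post-dose values minus baseline up to 6 h, summarised per genotype group.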

[3] = Tmax in healthy white human with CYP2C8*1/*1 genotype at 2 mg, po; conditions: in vivo
[4] = AUC (0 to infinity) in healthy white human with CYP2C8*1/*1 genotype at 2 mg, po; design: dose 2 mg, time infinity, route oral; conditions: plasma
How it was run: (§3)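 Healthy Caucasians genotyped for CYP2C8*3 and SLCO1B1 521T>C were given a single oral 2 mg dose of repaglinide, and alcohol, caffeine and grapefruit were withheld. Plasma was sampled before dosing and at 15 times from 0.25 to 24 h. Drug was measured by LC-MS/MS against diclofenac internal standard, linear 0.098–79.139 µg/L. Noncompartmental analysis: Cmax taken as observed; AUC by linear/log-linear trapezoidal rule extrapolated to infinity.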

Homo sapiens [5] = assay: Mean change in blood glucose concentration in healthy white human plasma SLCO1B1 521TT/CYP2C8*1/*3 combined genotype at 2 mg, po; conditions: in vivo
How it was run: (§4)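 Single 2 mg oral dose in healthy Caucasian volunteers genotyped for CYP2C8*3, with SLCO1B1 521T>C also typed. […] Mean change is the average difference between values up to 6 h post-dose and baseline. Fasting lasted to 6 h. Mean with 95% CI or SD by genotype group.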

[6] = Cmax in healthy white human with SLCO1B1 521CC/CYP2C8*1/*3 combined genotype at 2 mg, po; design: dose 2 mg, route oral; conditions: in vivo; how it was run: as §3
Homo sapiens [7] = assay: Mean change in insulin concentration in healthy white human plasma with CYP2C8*3/*3 genotype at 2 mg, po up to 6 hrs; conditions: in vivo; how it was run: as §2
[8] = Terminal half life in healthy white human with CYP2C8*1/*1 genotype at 2 mg, po; conditions: in vivo, read-out: beta t1/2 (converted)
How it was run: (§5)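 Single oral 2 mg dose; plasma sampled pre-dose and from 0:15 to 24 h post-dose (15 samples). Repaglinide measured by LC-MS/MS with diclofenac internal standard; calibration 0.098–79.139 µg/L. Noncompartmental analysis; AUC by linear/log-linear trapezoidal rule extrapolated to infinity. Reported as mean with 95% CI for all subjects and for each CYP2C8*3 genotype group.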

Homo sapiens [9] = assay: Mean change in blood glucose concentration in healthy white human plasma SLCO1B1 521TT/CYP2C8*1/*1 combined genotype at 2 mg, po; conditions: in vivo; how it was run: as §4
[10] = Cmax in healthy white human with SLCO1B1 521TT/CYP2C8*1/*3 combined genotype at 2 mg, po; design: dose 2 mg, route oral; conditions: in vivo; how it was run: as §3
[11] = Oral clearance in healthy white human at 2 mg, po; conditions: in vivo
How it was run: (§6)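 Repaglinide was assayed by LC-MS/MS with diclofenac internal standard (LLOQ 0.098 µg/L). Noncompartmental analysis gave AUC by linear/log-linear trapezoidal rule extrapolated to infinity. Weight-adjusted oral clearance = dose/(AUC × body weight).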

Homo sapiens [12] = assay: Mean change in insulin concentration in healthy white human plasma with SLCO1B1 521TT/CYP2C8*1/*1 combined genotype at 2 mg, po; conditions: in vivo; how it was run: as §2
Homo sapiens [13] = assay: Mean change in insulin concentration in healthy white human plasma with SLCO1B1 521TC/CYP2C8*1/*3 combined genotype at 2 mg, po; conditions: in vivo; how it was run: as §2
Homo sapiens [14] = assay: Mean change in blood glucose concentration in healthy white human plasma SLCO1B1 521TC/CYP2C8*1/*3 combined genotype at 2 mg, po; conditions: in vivo
How it was run: (§7)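 Venous blood glucose was read at each blood sampling time after a single oral 2 mg dose, with fasting up to 6 h. […] Maximal change is the largest change from baseline. Mean change is the average difference between values up to 6 h post-dose and baseline.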

[15] = Cmax in healthy white human with SLCO1B1 521CC/CYP2C8*3/*3 combined genotype at 2 mg, po; design: dose 2 mg, route oral; conditions: in vivo; how it was run: as §3
Homo sapiens [16] = assay: Mean change in blood glucose concentration in healthy white human plasma with CYP2C8*1/*3 genotype at 2 mg, po up to 6 hrs; conditions: in vivo; how it was run: as §4
Homo sapiens [17] = assay: Maximal change in blood glucose concentration in healthy white human plasma at 2 mg, po up to 6 hrs; conditions: in vivo; how it was run: as §7
[18] = Tmax in healthy white human at 2 mg, po; conditions: in vivo
[19] = Cmax in healthy white human with SLCO1B1 521TC/CYP2C8*1/*3 combined genotype at 2 mg, po; design: dose 2 mg, route oral; conditions: in vivo; how it was run: as §3
[20] = Terminal half life in healthy white human with CYP2C8*1/*3 genotype at 2 mg, po; conditions: in vivo, read-out: beta t1/2 (converted); how it was run: as §5
[21] = AUC (0 to infinity) in healthy white human with SLCO1B1 521CC/CYP2C8*3/*3 combined genotype at 2 mg, po; design: dose 2 mg, route oral, time infinity; conditions: plasma; how it was run: as §3
Homo sapiens [22] = assay: Mean change in blood glucose concentration in healthy white human plasma with CYP2C8*3/*3 genotype at 2 mg, po up to 6 hrs; conditions: in vivo; how it was run: as §4
[23] = Cmax in healthy white human with CYP2C8*1/*1 genotype at 2 mg, po; design: dose 2 mg, route oral; conditions: in vivo; how it was run: as §3
Homo sapiens [24] = assay: Mean change in insulin concentration in healthy white human plasma with CYP2C8*1/*3 genotype at 2 mg, po up to 6 hrs; conditions: in vivo; how it was run: as §2
Homo sapiens [25] = assay: Maximal change in insulin concentration in healthy white human plasma with CYP2C8*1/*3 genotype at 2 mg, po up to 6 hrs; conditions: in vivo; how it was run: as §1
[26] = Oral clearance in healthy white human with CYP2C8*1/*1 genotype at 2 mg, po; conditions: in vivo; how it was run: as §6
[27] = AUC (0 to infinity) in healthy white human with SLCO1B1 521TC/CYP2C8*1/*3 combined genotype at 2 mg, po; design: dose 2 mg, time infinity, route oral; conditions: plasma; how it was run: as §3
[28] = Cmax in healthy white human at 2 mg, po; design: dose 2 mg, route oral; conditions: in vivo; how it was run: as §3
[29] = Oral clearance in healthy white human with CYP2C8*1/*3 genotype at 2 mg, po; conditions: in vivo; how it was run: as §6
[30] = Oral bioavailability in human; conditions: in vivo
[31] = AUC (0 to infinity) in healthy white human with SLCO1B1 521TC/CYP2C8*1/*1 combined genotype at 2 mg, po; design: dose 2 mg, route oral, time infinity; conditions: plasma; how it was run: as §3
[32] = AUC (0 to infinity) in healthy white human with SLCO1B1 521TC/CYP2C8*3/*3 combined genotype at 2 mg, po; design: dose 2 mg, route oral, time infinity; conditions: plasma; how it was run: as §3
[33] = Cmax in healthy white human with CYP2C8*3/*3 genotype at 2 mg, po; design: dose 2 mg, route oral; conditions: in vivo; how it was run: as §3
Homo sapiens [34] = assay: Mean change in blood glucose concentration in healthy white human plasma SLCO1B1 521CC/CYP2C8*1/*3 combined genotype at 2 mg, po; conditions: in vivo; how it was run: as §7
[35] = Cmax in healthy white human with SLCO1B1 521TT/CYP2C8*1/*1 combined genotype at 2 mg, po; design: dose 2 mg, route oral; conditions: in vivo; how it was run: as §3
[36] = Terminal half life in healthy white human at 2 mg, po; conditions: in vivo, read-out: beta t1/2 (converted); how it was run: as §5

SMILES: CCOc1cc(CC(=O)N[C@@H](CC(C)C)c2ccccc2N2CCCCC2)ccc1C(=O)O [REPAGLINIDE]
- Activity (Homo sapiens [1]): 18.8 mU/L
- Activity (Homo sapiens [2]): 0.6 mU/l
- Tmax [3]: 0.8 h
- AUC(0-inf) [4]: 0.106 µg·h/mL
- Activity (Homo sapiens [5]): -0.5 mM
- Cmax [6]: 0.0177 µg/mL
- Activity (Homo sapiens [7]): 2.6 mU/L
- half-life [8]: 1.2 h
- Activity (Homo sapiens [9]): -0.4 mM
- Cmax [10]: 0.057 µg/mL
- CL/F [11]: 0.46 L/h/kg
- Activity (Homo sapiens [12]): 7.1 mU/l
- Activity (Homo sapiens [13]): 5.6 mU/l
- Activity (Homo sapiens [14]): -1 mM
- Cmax [15]: 0.0679 µg/mL
- Activity (Homo sapiens [16]): -0.65 mM
- Activity (Homo sapiens [17]): -1.69 mM
- Tmax [18]: 0.8 h
- Cmax [19]: 0.045 µg/mL
- half-life [20]: 1.3 h
- AUC(0-inf) [21]: 0.0958 µg·h/mL
- Activity (Homo sapiens [22]): -0.5 mM
- Cmax [23]: 0.0603 µg/mL
- Activity (Homo sapiens [24]): 5.2 mU/L
- Activity (Homo sapiens [25]): 17.3 mU/L
- CL/F [26]: 0.45 L/h/kg
- AUC(0-inf) [27]: 0.0772 µg·h/mL
- Cmax [28]: 0.0528 µg/mL
- CL/F [29]: 0.46 L/h/kg
- bioavailability [30]: 60%
- AUC(0-inf) [31]: 0.146 µg·h/mL
- AUC(0-inf) [32]: 0.0234 µg·h/mL
- Cmax [33]: 0.0385 µg/mL
- Activity (Homo sapiens [34]): -0.2 mM
- Cmax [35]: 0.0525 µg/mL
- half-life [36]: 1.3 h

— ChEMBL document CHEMBL3526119, “Effect of the CYP2C8 genotype on the pharmacokinetics and pharmacodynamics of repaglinide” (Drug Metab Dispos, 2011)
